Measurements as given in ChEMBL document CHEMBL1121619, “Demethyl analogues of psychoactive methoxyphenalkylamines: synthesis and serotonin receptor affinities” (J Med Chem, 1980).

target: T1, 5-hydroxytryptamine receptor 2B (Rattus norvegicus, UniProt P30994); assay: (§1) Antagonistic activity of corresponding methoxy compound against serotonin 5-HT receptor; assay type: functional; details: read-out: pA2 (converted)
T1 sequence (P30994 whole entry): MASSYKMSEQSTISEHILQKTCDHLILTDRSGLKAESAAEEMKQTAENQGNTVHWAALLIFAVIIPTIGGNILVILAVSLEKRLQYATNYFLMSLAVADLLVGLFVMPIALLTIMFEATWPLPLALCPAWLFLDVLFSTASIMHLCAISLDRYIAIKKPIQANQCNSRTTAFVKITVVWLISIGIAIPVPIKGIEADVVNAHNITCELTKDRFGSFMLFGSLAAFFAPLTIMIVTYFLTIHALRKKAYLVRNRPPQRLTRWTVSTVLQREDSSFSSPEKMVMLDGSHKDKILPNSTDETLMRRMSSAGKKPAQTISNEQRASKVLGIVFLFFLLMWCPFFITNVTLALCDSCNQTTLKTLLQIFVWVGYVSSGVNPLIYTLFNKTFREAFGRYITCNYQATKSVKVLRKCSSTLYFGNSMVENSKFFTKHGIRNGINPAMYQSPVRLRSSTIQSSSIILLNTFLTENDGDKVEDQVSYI

| SMILES | Kb |
| --- | --- |
| NCCc1ccc(O)cc1 [TYRAMINE] | 7940 nM |

target: Serotonin (5-HT) receptor; assay: as §1; assay type: functional; details: not given

| SMILES | pA2 |
| --- | --- |
| NCCc1ccccc1O | 5.52 |

target: T1, 5-hydroxytryptamine receptor 2B; assay: Antagonistic activity against 5-hydroxytryptamine 2B receptor obtained from rat stomach fundus preparation; assay type: functional, tissue-based; details: read-out: pA2 (converted)

| SMILES | Kb |
| --- | --- |
| COc1cc(CC(C)N)c(O)cc1C (centres undefined) | 36.3 nM |
| COc1ccc(OCc2ccccc2)c(CCN(C)C)c1 | 3630 nM |
| COc1ccc(O)c(CCN(C)C)c1 | 145 nM |
| COc1ccc(CC(C)N)cc1O (centres undefined) | 135 nM |
| COc1ccc(O)c(CCN)c1 | 79.4 nM |
| COc1ccc(O)c(CC(C)N)c1 (centres undefined) | 100 nM |
| COc1ccc(O)c(CC(C)N(C)C)c1 (centres undefined) | 166 nM |
| COc1cc(C)c(O)cc1CC(C)N (centres undefined) | 12.3 nM |
| COc1cc(CC(C)N)ccc1O (stereo not drawn) [3-O-METHYL-ALPHA-METHYLDOPAMINE] | 6460 nM |

test system: Rattus norvegicus; assay: Compound was tested for its activity for maximal correct- drug lever responding at doses 2 mg/Kg in rat; Range 0-8%; assay type: functional; details: not given
Summary of the method: (§2)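 Rats were trained in a two-lever drug discrimination procedure to tell 5-methoxy-N,N-dimethyltryptamine hydrogen oxalate (1.5 mg/kg) from saline. Each challenge dose was given to three to six rats, and the percentage of drug-lever responding was recorded.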

| SMILES | Activity |
| --- | --- |
| COc1cc(C)c(O)cc1CC(C)N (centres undefined) | 0% |

test system: Rattus norvegicus; assay: Compound was tested for its activity for maximal correct- drug lever responding at doses 5 mg/Kg in rat; Range 0-8%; assay type: functional; details: not given; summary of the method: as §2

| SMILES | Activity |
| --- | --- |
| COc1cc(C)c(O)cc1CC(C)N (centres undefined) | 0% |

target: T1, 5-hydroxytryptamine receptor 2B; assay: Antagonistic against 5-hydroxytryptamine 2B receptor; assay type: functional; details: read-out: pA2 (converted)

| SMILES | Kb |
| --- | --- |
| COc1cc(CC(C)N)c(O)cc1C (centres undefined) | 75.9 nM |
| COc1ccc(OCc2ccccc2)c(CCN(C)C)c1 | 302 nM |
| COc1ccc(O)c(CCN(C)C)c1 | 302 nM |
| COc1ccc(CC(C)N)cc1O (centres undefined) | 3550 nM |
| COc1ccc(O)c(CCN)c1 | 141 nM |
| COc1ccc(O)c(CC(C)N)c1 (centres undefined) | 148 nM |
| COc1ccc(CC(C)N)c(O)c1 (centres undefined) | 2510 nM |
| COc1ccc(O)c(CC(C)N(C)C)c1 (centres undefined) | 316 nM |
| COc1cc(C)c(O)cc1CC(C)N (centres undefined) | 75.9 nM |
| COc1cc(CC(C)N)ccc1O (stereo not drawn) [3-O-METHYL-ALPHA-METHYLDOPAMINE] | 3550 nM |

test system: Rattus norvegicus; assay: Compound was tested for its activity for maximal correct- drug lever responding at doses 3 mg/Kg in rat; Range 0-8%; assay type: functional; details: not given; summary of the method: as §2

| SMILES | Activity |
| --- | --- |
| COc1cc(C)c(O)cc1CC(C)N (centres undefined) | 0% |
